Bioassay records deposited in PubChem by several laboratories.
SENP8 block-1: SENP8 protease inhibitors, primary screen, biochemical, luminescence; inhibition, % at 10 µM; purified SENP8, Z-RLRGG-aminoluciferin cleavage; 330,000 tested, 1.2% active; in the data active means inhibition above about 50%
Target sequence (Q96LD8 whole entry, looked up): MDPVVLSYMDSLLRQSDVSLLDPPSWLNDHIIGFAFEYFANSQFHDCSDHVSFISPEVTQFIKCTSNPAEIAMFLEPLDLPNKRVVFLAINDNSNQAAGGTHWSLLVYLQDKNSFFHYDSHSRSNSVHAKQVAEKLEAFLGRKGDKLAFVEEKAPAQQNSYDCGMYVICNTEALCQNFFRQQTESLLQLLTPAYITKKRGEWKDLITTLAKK
SENP6 block: SENP6 protease inhibitors, primary screen, biochemical, luminescence, uHTS | Recombinant SENP6 catalytic domain, aminoluciferin luminescence | Sentrin-specific protease 6 (Homo sapiens), Q9GZR1 | 330,000 tested, 1.8% active | inhibition, % at 10 µM;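 active means inhibition above about 50% at the single tested dose, limit read from the data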;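 further: plate controls were DMSO wells with enzyme for no effect and DMSO wells lacking enzyme for full effect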
SENP7 block: SENP7 protease inhibitors, primary screen, biochemical, luminescence, uHTS | Sentrin-specific protease 7 (Homo sapiens), Q9BQF6 | recombinant SENP7, Z-RLRGG-aminoluciferin luminescence, 40 min | inhibition, % at 5 µM | 330,000 tested, 1.5% active | AID 434973, 2010;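 active means inhibition above about 50% at the single test dose, limit read from the data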;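 further: plate controls were DMSO with enzyme for no effect and no enzyme buffer wells for full effect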
Platelet DG rel: inhibitors of platelet dense granule secretion, primary screen, cell-based, MLPCN, human platelets | human platelet-rich plasma, SFLLRN dense granule ATP release, luminescence | inhibition, %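 (compounds screened at 7.5 µM in platelet-rich plasma)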 | 300,000 tested, 0.22% active | AID 1663, 2009;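 active means mean replicate score, as percent of positive control, at or above 50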
SENP1 FRET inh: human SENP1 catalytic domain inhibitors, primary screen, biochemical, FRET, uHTS; Sentrin-specific protease 1 (Homo sapiens), Q9P0U3; recombinant SENP1 catalytic domain, CyPet-SUMO1-YPet FRET cleavage; inhibition, % at 10 µM; 360,000 tested, 0.21% active;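 active means inhibition at least 30% at 10 µM, raw YFP signal under a set limit, fluorescence ratio 0.5 to 1.5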;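 further: 0% = enzyme with DMSO and 100% = no enzyme wells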
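Assay system – human recombinant His6-tagged SENP1 catalytic domain enzyme · Input – SENP1 enzyme, 20 pM final · Buffer or medium – Tris pH 8 buffer plus EDTA, NaCl, BME, BSA, NP40, catalase · Schedule – 50 min reaction at room temperature · Technique – FRET read of cyan and yellow fluorescence · Control set – no-enzyme wells low, DMSO-plus-enzyme wells high control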
SENP8 block-2: human SENP8 protease inhibitors, primary screen, biochemical, fluorescence, Nedd8 protein substrate, uHTS; inhibition, % at 20 µM; 360,000 tested, 0.64% active; AID 602440, 2012; recombinant SENP8; in the data active means inhibition mostly above about 40%, no sharp cut-off; inactive means mostly below about 27%
SENP8 conf: SENP8 protease inhibitors, retest, confirmation, biochemical, luminescence, single concentration; shares compounds with SENP7 block; Recombinant SENP8, Z-RLRGG-aminoluciferin luminescence, 60 min; inhibition, % at 12.5 µM; 6,200 tested, 40% active;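 active means mean inhibition across replicates above about 50%, limit read from the data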
SENP6 conf: SENP6 protease inhibitors, confirmation, biochemical, luminescence, single concentration | recombinant SENP6, Z-RLRGG-aminoluciferin luminescence | 6,200 tested, 58% active | inhibition, % at 12.5 µM | AID 488915, 2010 | shares compounds with SENP7 block
SENP7 conf: SENP7 protease inhibitors, retest, confirmation, biochemical, luminescence, single concentration. 6,200 tested, 69% active. recombinant SENP7, Z-RLRGG-aminoluciferin luminescence, 40 min. inhibition, % at 12.5 µM. shares compounds with SENP7 block
Casp3 select: caspase-3 protease inhibitors, confirmation, selectivity assay for SENP inhibitor project, biochemical, single concentration; shares compounds with SENP7 block; 6,200 tested, 60% active; purified caspase-3, Z-DEVD-aminoluciferin luminescence, 60 min; inhibition, % at 12.5 µM;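 active means mean inhibition above about 50%, limit read from the data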;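 further: plate controls were enzyme with DMSO for no effect and wells without caspase-3 for full effect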
Target sequence (P42574 28-227 limits assumed): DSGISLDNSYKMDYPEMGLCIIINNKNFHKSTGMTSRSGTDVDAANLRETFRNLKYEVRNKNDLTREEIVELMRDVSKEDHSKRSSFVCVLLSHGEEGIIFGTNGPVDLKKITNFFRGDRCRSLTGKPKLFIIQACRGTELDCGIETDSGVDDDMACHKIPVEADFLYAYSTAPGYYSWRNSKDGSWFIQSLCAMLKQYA
SENP luc ctr: counter-screen for SENP inhibitors: luminescence interference; shares compounds with SENP7 block; AID 488919; inhibition, % at 12.5 µM; Pre-incubated SENP8/Z-RLRGG-aminoluciferin, luciferase luminescence interference; 6,200 tested, 39% active;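 active means mean inhibition above about 50% when retested at one dose, limit read from the data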;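 further: plate controls were DMSO wells with completed reaction for no effect and substrate without enzyme for full effect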
* marks the source's active call; other numbers are inactive results; . = no result shown. This is a sample that favours compounds with a hit; in the whole collection about 2.6% have one here.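 How the source made its calls, unless noted: active means mean inhibition above about 50% in the one-dose retest (limit read from the data); inactive means the rest.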

SMILES	SENP8 block-1	SENP6 block	SENP7 block	Platelet DG rel	SENP1 FRET inh	SENP8 block-2	SENP8 conf	SENP6 conf	SENP7 conf	Casp3 select	SENP luc ctr
O=[N+]([O-])c1cccc(NN=Nc2ccccc2)c1	70*	64*	69*	2	3	25	71*	69*	88*	36	67*
O=S(=O)(c1ccc(F)cc1)c1nc(-c2ccccc2)oc1N1CCOCC1	-8	6	-8	2	0	-4	.	.	.	.	.
N#Cc1c(-c2ccccc2Cl)noc1/C=C/Nc1ccc(C(=O)O)cc1	95*	95*	69*	-1	-51	-338	89*	97*	97*	84*	12
c1cncc(-c2nc3ccccc3s2)c1	10	46	46	-9	4	14	.	.	.	.	.
O=C(NC1CCCC1)C(c1ccccc1)n1c(Cc2cc(F)cc(F)c2)nc2ccccc21 (stereo not given)	.	.	.	.	2	1	.	.	.	.	.
COC(=O)c1ccc(/C(O)=C(\C#N)c2nc3ccccc3s2)cc1	88*	91*	-11	-1	-4	6	11	38	23	26	2
CCC(=O)N(c1ccc(F)cc1)C1C=CS(=O)(=O)C1 (stereo not given)	-22	6	95*	2	2	8	4	4	0	0	-1
Cc1ccc(CC(=O)Nc2ncc([N+](=O)[O-])s2)cc1	88*	91*	63*	-10	-14	-175	93*	93*	99*	91*	55*
Cc1ccc(/C=N/Nc2ccc(C(=O)O)cc2)s1	97*	95*	-7	83*	-38	-167	52*	101*	104*	99*	100*
COc1c2occc2c(OC)c2c(=O)cc(C)oc12	0	-20	-1	-3	2	-6	.	.	.	.	.
N/C(=N\OC(=O)Nc1ccccc1)c1ncc(C(F)(F)F)cc1Cl	29	50*	7	-1	2	20	52*	47	77*	69*	57*
O=C(Oc1ccc2ccccc2c1Cl)N1CCCC1	38	73*	57*	1	-1	16	48	52*	84*	53*	59*
O=C(N/N=C/CCc1ccccc1)C1CCCCC1	4	1	4	-10	2	14	.	.	.	.	.
Cc1ccc(C(=O)OCC(=O)Nc2ccccc2Cl)c(O)c1	-18	17	66*	-12	-1	5	12	12	5	9	6
COc1cccc(C(=O)Nc2ccc3nc4n(c(=O)c3c2)CCCC4)c1	22	53*	45	11	2	14	25	23	71*	73*	46
Brc1ccccc1-c1nc(-c2ccccc2)no1	95*	97*	98*	16	.	.	13	99*	103*	94*	91*
CCOC(=O)c1ccc(NCc2nc3ccccc3n2C)cc1	61*	46	79*	12	3	9	82*	83*	96*	86*	83*
CCC(=O)Nc1cccc(-c2nc3ccc(C)cc3o2)c1	23	33	23	2	-1	-71	.	.	.	.	.
COc1ccc(-c2csc(Nc3cccc(C)n3)n2)cc1	88*	90*	81*	2	1	8	6	81*	96*	54*	8
Cc1ccc2nc(-c3ccc(NC(=O)COCC(=O)O)cc3)sc2c1	82*	79*	63*	3	-60	-444	90*	90*	99*	82*	87*
CCSc1nnc(NC(=O)c2cccnc2)s1	0	11	16	-5	0	10	.	.	.	.	.
C[C@H](CO)N1C[C@H](C)[C@@H](CN(C)S(=O)(=O)c2ccccc2)OCc2cnnn2CCCC1=O	.	.	.	.	2	15	.	.	.	.	.
Clc1ccccc1-c1nc(-c2ccncc2)no1	75*	81*	80*	8	1	12	82*	84*	97*	84*	71*
Cc1ccc2sc(-c3ccc(NC(=O)/C=C\C(=O)O)cc3)nc2c1	55*	72*	18	9	-68	-453	-13	4	6	9	15
Cc1ccccc1NC(=O)c1ccc2c(c1)N(C)CCS2	15	33	8	0	-3	-396	.	.	.	.	.
SMILES	SENP8 block-1	SENP6 block	SENP7 block	Platelet DG rel	SENP1 FRET inh	SENP8 block-2	SENP8 conf	SENP6 conf	SENP7 conf	Casp3 select	SENP luc ctr
Oc1ccc2ccccc2c1N=Nc1ccc(F)cc1	-7	6	7	-2	6	36	.	.	.	.	.
Cc1ccc(-c2nnc3sc(-c4ccncc4)nn23)cc1	-8	-16	57*	21	0	2	1	5	10	6	3
CCN(C(=O)COC(=O)c1cccnc1Nc1cccc(C(F)(F)F)c1)C1CCS(=O)(=O)C1 (stereo not given)	50	63*	72*	0	1	-42	66*	64*	86*	50	64*
COc1ccc(OC)c2c1sc(=NC(=O)c1ccco1)n2C	-10	-14	-6	-6	0	-485	.	.	.	.	.
CCc1ccc(C2=NN(S(C)(=O)=O)C(c3cccs3)C2)cc1 (stereo not given)	83*	96*	92*	3	-54	-51	90*	90*	99*	90*	86*
O=C(Nc1ccc(S(=O)(=O)N2CCOCC2)cc1)c1ccc([N+](=O)[O-])cc1Cl	0	-6	-1	0	1	12	.	.	.	.	.
